Assay outcomes: PubChem, several laboratories
Only a selection was taken, and hits are over-represented in it overall.
UPR CHOP act = activators of apoptotic arm of unfolded protein response (CHOP). CHO-CHOP luciferase reporter, UPR activation, luminescence; percent of tunicamycin response over DMSO baseline. 330,000 compounds, 0.34% hits. AID 449763. activation, % at 10 µM;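 active means at 10 µM dose, activation of 40% or more, normalized to positive control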;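 further: 100% = tunicamycin at 10 µg/mL and 0% = DMSO alone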
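Assay system: CHO-CHOP cells, stable luciferase reporter of PERK-eIF2a-CHOP signalling / Buffer or medium: F12 plus 10% serum / Compound dosing: one dose, 10 µM in 0.5% DMSO / Times: 6 h compound treatment, 37 °C / Technique: luciferase luminescence / Read-out: % reporter activation, DMSO baseline versus tunicamycin full activation / Benchmarks: tunicamycin and DMSO controls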
CHOP inh = inhibitors of CHOP induction in ER stress response; inhibition, % at 10 µM; AID 2732; 220,000 compounds, 3.8% hits; CHO-K1 CHOP-promoter luciferase, tunicamycin-induced, 15-18 h;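 active means compounds that reduced the stress-induced luciferase reporter signal by more than about 70% of percent inhibition, limit read from the data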;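 further: 0% = tunicamycin plus vehicle and 100% = wells without tunicamycin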
Jurkat NFkB inh = lowers PMA/ionomycin-induced NF-kB signal in Jurkat cells | PMA/ionomycin-induced NF-kB luciferase reporter, luminescence | inhibition, % at 4 µM | 330,000 compounds, 0.53% hits | AID 435003; in the data active means inhibition above about 50%
XBP1 UPR activ = adaptive UPR (XBP1) activation; CHO-XBP1 luciferase reporter, IRE1-XBP1 UPR activation, luminescence; percent of tunicamycin response, DMSO as zero; activation, % at 20 µM; 330,000 compounds, 0.33% hits; AID 463104;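 active means versus positive control, 20 µM dose yields 30% or more activation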;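 further: 100% = tunicamycin at 10 µg/mL and 0% = DMSO only wells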
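Material: CHO cell line with stable XBP1 luciferase reporter; schedule: 16-18 h cell attachment at 37 °C, then 6 h compound exposure; signal: glow luminescence from Steady-Glo reagent; medium: serum-containing F12 medium, 10% FBS; benchmarks: tunicamycin 10 µg/mL and vehicle-only wells; read-out: percent activation relative to tunicamycin reference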
697 NFkB inh = lowers PMA/ionomycin-induced NF-kB signal in 697 B cells; 697 B-cell NF-kB luciferase reporter, 16 h; inhibition, % at 4 µM; 330,000 compounds, 0.33% hits; AID 435022; in the data active means inhibition above about 35%
* = called active by the depositor; / = not tested or not shown.

SMILES | UPR CHOP act | CHOP inh | Jurkat NFkB inh | XBP1 UPR activ | 697 NFkB inh
OCCN1CCN(C2Cc3cc(Cl)ccc3Sc3ccc(Cl)cc32)CC1 (centres undefined) (tested in a mixture with another compound) | 0 | 75* | 5 | 2 | -1
O=C(Nc1ccc(F)c(Cl)c1)Nc1ccc(Cl)cn1 | 1 | 81* | -14 | 0 | -11
Cc1cc(C)n2nc(SC(C)C(=O)N(C)c3ccccc3)nc2n1 (centres undefined) | -2 | / | -1 | -2 | 19
O=C1c2cccc(OCc3ccc(F)cc3)c2CCN1Cc1ccc(F)cc1 | 1 | 85* | 23 | 0 | -33
Cc1ccccc1C(=NC(=O)c1ccccc1)c1ccccc1 | 1 | 72* | -2 | -1 | 1
O=C(/C(=C/O)N=Nc1ccccc1)c1ccncc1 | -4 | 19 | -1 | -3 | 4
COC(=O)c1ccc2c(=O)n(CCO)c(=S)[nH]c2c1 | 1 | -17 | 5 | -3 | -10
CC(C)(C)c1ccc(NC(=O)Nc2ccc3ccccc3n2)cc1 | 2 | 85* | 2 | 0 | 3
CCOC(=O)C(C(=O)Nc1nc2ccccc2s1)C1CCCCC1 (centres undefined) | 1 | 74* | 8 | 0 | -9
C=CCSc1nc(Oc2ccccc2)c2sccc2n1 | -1 | 72* | -6 | 1 | -19
COc1cc(C(=O)OCC(=O)Nc2c(F)c(F)c(F)c(F)c2F)cc(OC)c1OC | -2 | -2 | -7 | -5 | 6
O=C(Nc1cccc([N+](=O)[O-])c1)Nc1cccc([N+](=O)[O-])c1 | 1 | 84* | 5 | 4 | 1
Cc1ccc(-n2nc3cc(C)c(N)cc3n2)cc1 | -3 | 28 | -138 | -8 | -180
O=C(Nc1ccc2oc(-c3cccnc3)nc2c1)c1cc2ccccc2o1 | -1 | -18 | 17 | 0 | -24
CCCCCNc1nc(-c2ccccc2)nc(-n2ccnc2)n1 | 3 | 72* | 11 | 0 | -11
CN(C)c1nc(-c2ccc([N+](=O)[O-])cc2)cs1 | 3 | 72* | -31 | -2 | -22
O=C(Nc1ccc2c(c1)Cc1ccccc1-2)c1ccc(Br)o1 | 7 | 36 | -38 | 0 | -20
Cc1nn2c(-n3ccnc3C)c3c(nc2c1-c1ccccc1)CCC3 | 0 | 23 | 10 | -2 | 9
O=C(Nc1cccc(Cl)c1N1CCCC1)c1ccc(Br)o1 | 0 | 73* | -20 | 4 | -4
CN1/C(=C\C=C(/C#N)C(=O)Nc2ccc(Cl)cc2)C(C)(C)c2ccccc21 | 0 | 75* | -2 | -2 | 6
O=C(Cc1ccccc1)Nc1cc(Cl)ccc1Sc1ccccc1 | 0 | 65 | -4 | -1 | 6
O=C(NCc1ccc2c(c1)OCO2)C1CC(=O)N(CCc2ccc(F)cc2)C1 (centres undefined) | 0 | / | 21 | -4 | 1
Cc1ccc(C)c(Cn2c(=O)n(C)c(=O)c3sccc32)c1 | 3 | / | 11 | 1 | 0
Clc1ccc(Cn2ncc3c(N4CCCCC4)ncnc32)cc1 | 0 | 58 | -5 | 3 | 18
C=CCn1c(=NC(=O)c2cc(Cl)sc2Cl)sc2cc(S(N)(=O)=O)ccc21 | 1 | 27 | 14 | 4 | 21
SMILES | UPR CHOP act | CHOP inh | Jurkat NFkB inh | XBP1 UPR activ | 697 NFkB inh
O=C(Nc1ccc(F)cc1F)Nc1csc2ccccc12 | 6 | -10 | -24 | 0 | -31
Cc1ccc(NCCC(=O)c2cccs2)cc1Cl | 4 | 80* | -27 | 1 | -41
CC(=O)Nc1ccc(-c2csc(NC(=O)C3CCN(S(=O)(=O)c4cccs4)CC3)n2)cc1 | / | 81* | / | / | /
CCCCCCC(CC(=O)NCc1cccnc1)CC(=O)NCc1cccnc1 | -1 | / | -4 | -6 | -2
C=CCn1c(SCC(=O)Nc2sccc2C(N)=O)nc2ccc(Cl)cc2c1=O | 2 | 78* | 18 | -4 | -25
CC(C)C(=O)OC/C(O)=C(\C#N)c1nc2ccccc2[nH]1 | 0 | -3 | -10 | 0 | 4
CCOC(=O)c1nn(-c2ccc(C)c(C)c2)c(=O)c2c(N)scc12 | -1 | 92* | 1 | 2 | 18
COc1cc(Cl)c(C)cc1NC(=O)c1ccc(NS(=O)(=O)c2ccc(F)c(F)c2)cc1 | -2 | 79* | 1 | 1 | 6
CCn1ncc(S(=O)(=O)N2CCN(c3cccc(OC)c3)CC2)c1C | 2 | / | -8 | -3 | -22
CCc1nc(N(CC)CC)c2oc3ccccc3c2n1 | 1 | 91* | 0 | 4 | 0
CCC(C)Sc1ccc([C@H]2N[C@@](C)(C(=O)OC)[C@H]3C(=O)N(CC)C(=O)[C@@H]23)cc1OC (some centres undefined) | -2 | / | -30 | -1 | -1
CCc1cc2c(N3CCN(c4ccccc4)CC3)ncnc2s1 | -1 | 77* | 6 | 3 | -7
CCn1c(Cc2ccc(OC)cc2)nnc1SCC(=O)Nc1nc2ccccc2s1 | -1 | 83* | 6 | 2 | 0
O=C(COc1ccccc1-c1ccccc1)N/N=C/c1ccncc1 | -2 | 35 | -2 | -4 | -2
Cc1nc(SCC(=O)N2CCCC2=O)nc(C)c1C | 1 | / | -10 | -1 | -7
CCOC(=O)c1c(CN2CCN(c3ccccc3)CC2)oc2ccc(O)cc12 | 0 | 81* | 11 | -3 | 6
COC(=O)c1ccc(C)c(NS(=O)(=O)c2cn(C)nc2C)c1 | 1 | / | 8 | 1 | -3
O=S(=O)(Nc1ccc(N=Nc2ccc(O)c3ccccc23)cc1)c1ccccc1 | 2 | 89* | -11 | 4 | 1
Cc1ccc(S(=O)(=O)N2CCOCC2)cc1C(=O)N1CCN(c2ncccn2)CC1 | -1 | / | -3 | 1 | 0
Cc1ccsc1/C=N/NC(=O)CSCc1ccc(Cl)cc1 | -3 | 92* | 1 | -5 | -9
CC(=O)c1ccc(S(=O)(=O)NCCc2cn3ccc(C)cc3n2)cc1 | 1 | / | -1 | -3 | 23
CC1(C)CC(=O)C2=C(C1)NC(=O)CC2c1cc(F)ccc1F (centres undefined) | 3 | 6 | -1 | 1 | 16
